Screening results: PubChem BioAssay, SRMLSC
PTEN del growth = PTEN-deleted cell growth suppression | HCT116 PTEN-null viability, CellTiter-Glo, 60 h; active compounds read low | viability, % at 10 µM | 1.2% of 140,000 active | AID 827;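 active = viability at or below a set limit, 4 SD under the median of all tested compounds, cut at about 3.7% in these data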;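 note: PTEN knockout HCT116 line with beta catenin targeted HCT116 as companion control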
H69AR inhibit = blocks growth of human H69AR lung tumor cells; 6% of 85,000 active; H69AR lung tumor viability, ATP luminescence, 72 h; active compounds read low; viability, % at 10 µM;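 active = viability at or below 40%; inactive = viability above 40%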;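 note: multidrug resistant small cell line overexpressing MRP-1 efflux transporter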
HCT116 bCat-KO = beta-catenin-lacking colon tumor cell growth suppression. HCT116 beta-catenin knockout viability, CellTiter-Glo, 60 h; active compounds read low. viability, % at 10 µM. 1.5% of 140,000 active;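 active = viability at or under a set limit, the compound median less 4 SD, cut at about 6% in these data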
Lung fibro prol = blocks proliferation of human lung fibroblasts; LL 47 human lung fibroblast viability, ATP luminescence; active compounds read low; viability, % at 10 µM; 1.1% of 85,000 active; AID 719;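 active = viability at or below 50% in the single dose screen; inactive = viability above 50%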;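 note: compound exposure lasted 72 h before the ATP readout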
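Assay system: human lung fibroblast line LL 47, low passage. Input: 1,150 fibroblasts seeded per well. Times: overnight cell rest, 72 h compound treatment at 37 °C. Evaluation: % viability of median cell-only signal. Technique: luminescent ATP detection, CellTiter-Glo. Control set: cell-only wells, no compound.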
HUVEC prolif 384 = blocks proliferation of human endothelial cells. HUVEC proliferation, CellTiter-Glo luminescence, 72 h; active compounds read low. viability, % at 10 µM (by protocol). 1.1% of 86,000 active. AID 648;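 active = viability at or below 30%; inactive = viability above 30%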
Each line names hits and unclear results; the compound was inactive in the other large screens. The sample as a whole holds a higher share of hits than the screen did.

CO/N=C/C(=N\Nc1ccc(C)cc1)C(=O)c1ccc(OC)cc1	H69AR inhibit 22.1
CC(C)(C)c1ccc(C(=O)NCC(=O)OCC(=O)c2ccc3c(c2)-c2ccccc2C3)cc1	none (no result: H69AR inhibit, Lung fibro prol, HUVEC prolif 384)
Cc1nn(C)c(C)c1/C=N/N=C1\CCC2C3CCc4cc(O)ccc4C3CCC12C (configuration not stated)	HCT116 bCat-KO 3.1 (no result: H69AR inhibit, Lung fibro prol, HUVEC prolif 384)
CCN(CC)c1ccc(NC(=O)c2cccc(F)c2)c(C)c1	H69AR inhibit 27.7
Cc1c(C(=O)Nc2ccc(F)cc2)oc2ccc(S(=O)(=O)N3CCCC3)cc12	none
CC(C)CN(CC(C)C)C(=O)CS(=O)(=O)Cc1ccccc1	none
CCCCOc1ccc(/C=C/C(=O)OCC(=O)N2CC(=O)Nc3ccccc32)cc1OCC	none (no result: H69AR inhibit, Lung fibro prol, HUVEC prolif 384)
Cc1ccc2c(COn3nnc4ccc(S(=O)(=O)N(C)C)cc43)cc(=O)oc2c1C	H69AR inhibit 33
O=C(CN1C(=O)c2ccccc2C1=O)c1ccccc1	none
NC(=O)c1cc(-c2ccccc2)nc(N2CCOCC2)n1	none
CCN1CCN(c2ccc(NC(=O)c3cccc(OCc4ccccc4)c3)cc2)CC1	PTEN del growth 3.5
CC(=O)NCCC(=O)Nc1sc2c(c1-c1nc3ccccc3[nH]1)CCCC2	H69AR inhibit 36.1
CCOC(=O)c1cc(CC)sc1NC(=O)CC1Sc2ccc(C(F)(F)F)cc2NC1=O (configuration not stated)	none (no result: H69AR inhibit, Lung fibro prol, HUVEC prolif 384)
CC(=O)Nc1ccc(NC(=O)c2cc(C)nn2-c2ccccc2)cc1	none
Cc1ccc(NC2=CC(=O)C(=O)c3ccccc32)cc1	PTEN del growth 0.6, H69AR inhibit 3.4, HCT116 bCat-KO 1.2, Lung fibro prol 7.3, HUVEC prolif 384 6.5
c1ccc(-c2noc(-c3ccc4ccccc4c3)n2)nc1	none
CCOC(=O)Cc1csc(NC(=O)c2ccc(Cl)nc2)n1	H69AR inhibit 29
CC(=O)NS(=O)(=O)c1ccc(NC(=O)c2ccc3c(c2)C(=O)N(CCC(C)C)C3=O)cc1	none (no result: H69AR inhibit, Lung fibro prol, HUVEC prolif 384)
Cc1ccc2nc3c(cc(C#N)c(=N)n3CCCN3CCOCC3)c(=O)n2c1	none (no result: PTEN del growth, HCT116 bCat-KO)
N#Cc1c(C(F)(F)F)cc(-c2cccc(Cl)c2)[nH]c1=O	none (no result: H69AR inhibit, Lung fibro prol, HUVEC prolif 384)
CC(C)Cc1nc2oc3c(N4CCN(C)CC4)ncnc3c2c2c1CCCC2	none
Cc1ccc(-c2nn(C)c(=O)c3ccccc23)cc1CNC(=O)CN1CCOCC1	none
COc1cc(/C=C2/CCc3ccccc3C2=O)cc(OC)c1OC	none (no result: H69AR inhibit, Lung fibro prol, HUVEC prolif 384)
CCOc1cc(NC(=O)c2ccco2)c(OCC)cc1NC(=O)CCc1ccc(OC)cc1	H69AR inhibit 33 (no result: PTEN del growth, HCT116 bCat-KO)
CN(C(=O)COc1ccccc1C(=O)NCCOc1ccccc1)c1ccccc1	PTEN del growth 3.5, HCT116 bCat-KO 3.5 (no result: H69AR inhibit, Lung fibro prol, HUVEC prolif 384)
O=C(CN(c1cccc(C(F)(F)F)c1)S(=O)(=O)c1ccc(Cl)c([N+](=O)[O-])c1)NCc1ccccc1	none (no result: H69AR inhibit, Lung fibro prol, HUVEC prolif 384)
CC1=C(CC(=O)c2ccccc2)C(=O)c2ccccc2C1=O	PTEN del growth 2.0, HCT116 bCat-KO 2.2 (no result: H69AR inhibit, Lung fibro prol, HUVEC prolif 384)
Cc1csc(C(C#N)C(=O)c2cc3ccccc3o2)n1 (configuration not stated)	none
COc1ccccc1N1CCN(CC(=O)Nc2cc(C)nn2-c2nc(C)cc(C)n2)CC1	H69AR inhibit 19, Lung fibro prol 37 (no result: PTEN del growth, HCT116 bCat-KO)
C=CCNc1nc(-c2ccccn2)nnc1-c1ccccc1	Lung fibro prol 14, HUVEC prolif 384 12
Cc1ccc(CNC(=O)c2ccc(NC(=O)CCS(=O)(=O)c3cccs3)cc2)cc1	none
Cc1cc(NC(=O)CSc2nc(-c3cccs3)cc(C(F)(F)F)n2)no1	H69AR inhibit 29
Cc1cccc(N2CCN(C(=O)c3ccc(Cl)c(S(=O)(=O)NCc4ccco4)c3)CC2)c1C	H69AR inhibit 21
O=C(CN1N=C(c2ccc(Cl)cc2)CCC1=O)NCc1cccnc1	none (no result: H69AR inhibit, Lung fibro prol, HUVEC prolif 384)
COc1cc2c(cc1Cl)/C(=C\CCN(C)C)c1ccccc1S2	none (no result: H69AR inhibit, Lung fibro prol, HUVEC prolif 384)
Cc1cccc(C(=O)O/N=C(\N)Cc2ccc([N+](=O)[O-])cc2)c1	H69AR inhibit 3.6
CC1CC(N(C(=O)c2ccco2)c2ccccc2)c2ccccc2N1 (configuration not stated)	H69AR inhibit 15
N/C(Cc1ccc([N+](=O)[O-])cc1)=N\OC(=O)c1ccc(Br)cc1	none (no result: H69AR inhibit, Lung fibro prol, HUVEC prolif 384)
Cc1ccc(CNC(=O)CN(C)S(=O)(=O)c2cccc3cccnc23)cc1	none
CC(C)(C)c1ccc(-c2nnc(SCC(=O)O)n2N)cc1	Lung fibro prol 44.0
Cc1[nH]c2c(ccc3ccccc32)c1C1C(CCN)C1(C)C (configuration not stated)	PTEN del growth 1.8, H69AR inhibit 4.4, HCT116 bCat-KO 1.9, Lung fibro prol 2.7, HUVEC prolif 384 2.4
CC(Sc1nnc(-c2cccnc2)n1-c1ccccc1F)C(=O)N1CCCc2ccccc21 (configuration not stated)	none (no result: H69AR inhibit, Lung fibro prol, HUVEC prolif 384)
CCOc1ccccc1C(=O)N[C@H](C(=O)OCc1cc([N+](=O)[O-])cc2c1OCOC2)C(C)C	none (no result: H69AR inhibit, Lung fibro prol, HUVEC prolif 384)
CC(=O)Nc1ccc(S(=O)(=O)N/N=C/c2ccc(C)s2)cc1	none (no result: H69AR inhibit, Lung fibro prol, HUVEC prolif 384)
COCCOC(=O)c1[nH]c2c(c1C)C(=O)CC(c1ccc(F)cc1)C2 (configuration not stated)	H69AR inhibit 25
Cc1ccc(-c2cc(C(F)F)n3ncc(C(=O)Nc4c(C)nn(Cc5ccccc5Cl)c4C)c3n2)cc1	PTEN del growth 1.4, HCT116 bCat-KO 2.4 (no result: H69AR inhibit, Lung fibro prol, HUVEC prolif 384)
